This is a sample that favours compounds with a hit; in the whole collection about 1.8% have one here.
M5 antag: antagonists of human muscarinic M5 receptor (CHRM5) | P08912 | CHO-hM5 cells, Fluo-8 calcium fluorescence, ACh EC80 | inhibition, % at 3 µM | 0.59% of 360,000 active;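 active = inhibition above a per-plate cutoff, the mean of that plate's test compounds plus 3 SD, cut at about 27% in these data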;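 note: 0% = acetylcholine EC80 with DMSO and 100% = DMSO without agonist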
CHRM5 PAM: potentiates acetylcholine response at human M5 receptor; activation, % at 3 µM; AID 624038; 0.3% of 360,000 active; CHO-K1 hM5, Fluo-8 calcium, ACh EC20 PAM; 0% = ACh EC20, 100% = ACh EC100; P08912;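 active = activation above the run cutoff, the mean activation of all test compounds plus 3 SD, cut at about 18% in these data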
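Replicates: One well per compound, no replicates | System: Human M5 receptor in CHO-K1 cells | Benchmarks: Low control EC20 acetylcholine (0%), high control EC100 acetylcholine (100%) | Probe or stimulus: Acetylcholine, EC20 level | Times: Fluo-8 loading 80 min at 37 °C plus 30 min room temperature | Signal: Intracellular calcium via Fluo-8 fluorescence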
CHRM4 antagonist: CHRM4 antagonism in calcium assay; CHO-hM4 cells, ACh EC80, Fluo-8 calcium fluorescence; inhibition, % at 3 µM; 0.73% of 360,000 active; AID 624125;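 active = inhibition above its plate's cutoff, the mean inhibition of sample wells plus 3 SD, cut at about 27% in these data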;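 note: 0% = acetylcholine EC80 with DMSO and 100% = DMSO without agonist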
Target sequence (P08173 whole entry, looked up): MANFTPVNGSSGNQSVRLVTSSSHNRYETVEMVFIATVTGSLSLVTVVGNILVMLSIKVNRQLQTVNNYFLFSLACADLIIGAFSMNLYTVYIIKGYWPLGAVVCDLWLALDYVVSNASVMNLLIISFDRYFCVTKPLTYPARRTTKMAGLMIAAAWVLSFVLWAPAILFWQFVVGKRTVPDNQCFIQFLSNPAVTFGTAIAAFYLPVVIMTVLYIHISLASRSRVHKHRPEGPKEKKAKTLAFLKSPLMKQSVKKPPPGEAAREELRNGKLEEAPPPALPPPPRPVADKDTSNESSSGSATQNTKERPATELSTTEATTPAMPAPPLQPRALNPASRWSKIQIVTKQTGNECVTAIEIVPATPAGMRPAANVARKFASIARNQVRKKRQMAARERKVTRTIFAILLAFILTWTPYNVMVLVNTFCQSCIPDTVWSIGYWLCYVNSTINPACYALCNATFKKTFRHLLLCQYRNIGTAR
M5 ag: agonists of human muscarinic M5 receptor (CHRM5); P08912; CHO-K1 hM5 cells, Fluo-8 calcium fluorescence; 0% DMSO wells, 100% maximal acetylcholine response; activation, % at 3 µM; 0.19% of 360,000 active; AID 624037;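 active = activation above the run's mean over test compounds plus 3 SD, cut at about 23% in these data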;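 note: signal is peak over basal fluorescence ratio across the kinetic read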
M4 ag: CHRM4 agonism in calcium assay; P08173; CHO-K1 hM4/Gqi5, Fluo-8 calcium fluorescence; vehicle 0%, full acetylcholine response 100%; activation, % at 3 µM; 0.14% of 360,000 active;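 active = activation above the run mean over all test wells plus 3 SD, cut at about 32% in these data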;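 note: peak over basal fluorescence ratio per well then scaled between controls; 0% = DMSO wells and 100% = acetylcholine at EC100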
M4 PAM: potentiates acetylcholine response at human M4 receptor; CHO-K1 hM4/Gqi5, Fluo-8 calcium fluorescence, ACh EC20; 0% = ACh EC20, 100% = maximal ACh; 0.4% of 360,000 active; P08173; activation, % at 3 µM;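 active = activation above its plate's cutoff, the mean activation of sample wells plus 3 SD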
* = called active by the depositor.

Screening Cc1ccccc1C(=O)OC1CCN(C)CC1 returned M5 antag 12, CHRM5 PAM -20, CHRM4 antagonist 9, M5 ag -9, M4 ag 0 and M4 PAM -8.
For COc1ccc(/C(O)=C2/C(=O)C(=O)N(CCCN3CCOCC3)C2c2ccc(OC)cc2)cc1 (configuration not stated) the results were M5 antag 32*, CHRM5 PAM -11, CHRM4 antagonist 4, M5 ag -5, M4 ag 0 and M4 PAM -8.
For c1ccc(Nc2ccc3c4c(cccc24)CC3)cc1 the results were M5 antag 37*, CHRM5 PAM -10, CHRM4 antagonist 33*, M5 ag 27*, M4 ag 27 and M4 PAM -19.
Screening CCOC(=O)c1sc(NC(=O)Nc2ccccc2)cc1C returned M5 antag 46*, CHRM5 PAM -19, CHRM4 antagonist 15, M5 ag 5, M4 ag 18 and M4 PAM -7.
O=C(NNc1ccnc2cc(Cl)ccc12)C1CCCCC1 was read as M5 antag 31*, CHRM5 PAM -24, CHRM4 antagonist 12, M5 ag 5, M4 ag 10 and M4 PAM -5.
For CCOCCc1nnc(NC(=O)C2CC(=O)N(CCc3ccc(F)cc3)C2)s1 (configuration not stated) the results were M5 antag 4, CHRM5 PAM -2, CHRM4 antagonist 11, M5 ag 0, M4 ag 0 and M4 PAM 0.
For CN1C(=O)/C(=C/c2ccc(OCc3ccc(F)cc3)cc2)N(C)C1=S the results were M5 antag -2, CHRM5 PAM -1, CHRM4 antagonist 0, M5 ag -1, M4 ag 0 and M4 PAM -2.
Screening CC(C)NC(=O)CCCc1ccccc1 returned M5 antag -4, CHRM5 PAM 7, CHRM4 antagonist -1, M5 ag 4, M4 ag 2 and M4 PAM 29*.
CCc1ccc(/C(C)=N/NC(=O)CNC(=O)/C=C/c2ccco2)cc1 was read as M5 antag 2, CHRM5 PAM 12, CHRM4 antagonist 2, M5 ag 4, M4 ag 0 and M4 PAM 12.
`Cc1nc(C)c(C(=O)N2CCCC(C(=O)c3ccc4ccccc4c3)C2)s1` (configuration not stated) gave M5 antag 11, CHRM5 PAM -4, CHRM4 antagonist -5, M5 ag 1, M4 ag 9 and M4 PAM -7.
Nc1nc(NCCOCCO)nc(NC2CCCCC2)c1[N+](=O)[O-] was read as M5 antag 28*, CHRM5 PAM -4, CHRM4 antagonist 3, M5 ag 6, M4 ag 2 and M4 PAM 3.
`O=C(NCCc1ccccn1)c1ccc(OC2CCN(Cc3ccccn3)CC2)cc1` gave M5 antag -2, CHRM5 PAM 2, CHRM4 antagonist 1, M5 ag -4, M4 ag 1 and M4 PAM -1.
Screening CC1Nc2ncnc(N3CCOCC3)c2N(Cc2ccc(Cl)cc2)C1=O (configuration not stated) returned M5 antag -3, CHRM5 PAM 3, CHRM4 antagonist 5, M5 ag 6, M4 ag 3 and M4 PAM 14.
Screening COc1ccc(C2=Nn3c(nnc3-c3ccccc3Cl)SC2)cc1OCC1CC1 returned M5 antag 16, CHRM5 PAM -24, CHRM4 antagonist 17, M5 ag -10, M4 ag 3 and M4 PAM -2.
Cc1ccccc1S(=O)(=O)NC(=O)C1(C)CCN1C(=O)C/C=C/c1ccccc1 (configuration not stated) was read as M5 antag -3, CHRM5 PAM -3, CHRM4 antagonist 85*, M5 ag -1, M4 ag 0 and M4 PAM -13.
c1ccc(Nc2cccc3ccccc23)cc1 was read as M5 antag 1, CHRM5 PAM -5, CHRM4 antagonist -18, M5 ag -1, M4 ag -1 and M4 PAM 4.
`COC(=O)c1nccc2c1[nH]c1ccccc12` gave M5 antag 1, CHRM5 PAM -2, CHRM4 antagonist -11, M5 ag 1, M4 ag 1 and M4 PAM 8.
Cc1onc(-c2c(F)cccc2Cl)c1C(=O)Nc1nnc(C(F)(F)F)s1 was read as M5 antag 29*, CHRM5 PAM -12, CHRM4 antagonist 1, M5 ag 6, M4 ag 15 and M4 PAM -3.
For COc1cc(/C=C/C(=O)O)cc(S(=O)(=O)NC2CCCC2)c1OC the results were M5 antag 5, CHRM5 PAM -6, CHRM4 antagonist 98*, M5 ag -2, M4 ag -2 and M4 PAM -52.
CCN(CC)CCSC(=O)C(c1ccccc1)c1ccccc1 was read as M5 antag 99*, CHRM5 PAM -19, CHRM4 antagonist 96*, M5 ag -2, M4 ag 1 and M4 PAM -17.
Cc1ccc(N/C(SCc2ccccc2C)=C(/C#N)C(=O)NCc2ccco2)cc1C was read as M5 antag 4, CHRM5 PAM -10, CHRM4 antagonist 27*, M5 ag -4, M4 ag 0 and M4 PAM -21.
For CNC(=O)C12CCC(C)(c3nc4cc(C)c(C)cc4nc31)C2(C)C (configuration not stated) the results were M5 antag 2, CHRM5 PAM 1, CHRM4 antagonist -3, M5 ag -1, M4 ag 0 and M4 PAM 3.
For CC(=O)C(=Cc1ccc(Cl)cc1)C(=O)c1ccccc1 the results were M5 antag 2, CHRM5 PAM 22*, CHRM4 antagonist 24, M5 ag -7, M4 ag 2 and M4 PAM -13.
`O=C(CN1CCCCC1)N1c2ccccc2CCc2ccccc21` gave M5 antag 49*, CHRM5 PAM -18, CHRM4 antagonist 77*, M5 ag -6, M4 ag 1 and M4 PAM -22.
For CCOC(=O)Cc1csc(NC(=O)COc2ccc(N(C)S(=O)(=O)c3ccc(C)cc3)cc2)n1 the results were M5 antag 8, CHRM5 PAM -48, CHRM4 antagonist 4, M5 ag -4, M4 ag 12 and M4 PAM -11.
For Cc1noc(C)c1S(=O)(=O)NCCN1CCN(c2ccccc2)CC1 the results were M5 antag -5, CHRM5 PAM 4, CHRM4 antagonist -12, M5 ag -4, M4 ag 4 and M4 PAM 17*.

Bioassay records deposited in PubChem BioAssay by The Scripps Research Institute Molecular Screening Center.
